Shown are actives, neighbours in structure and some others; about 2.7% of the full set was active somewhere.
Rev-erbA mod: modulators of Rev-erb alpha DNA binding, primary screen, biochemical, FITC-DNA, fluorescence polarization, uHTS; Rev-erbα–FITC-DNA binding, 90 min; activity, % at 10 µM; actives 0.79% (n = 370,000); AID 1259318, 2017;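 active = activity above about 14%, limit read from the data; passing the limit was not always enough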;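 note: 0% = DMSO wells with 35 nM protein and 100% = DMSO wells with 750 nM protein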
Target sequence (P20393 whole entry, looked up): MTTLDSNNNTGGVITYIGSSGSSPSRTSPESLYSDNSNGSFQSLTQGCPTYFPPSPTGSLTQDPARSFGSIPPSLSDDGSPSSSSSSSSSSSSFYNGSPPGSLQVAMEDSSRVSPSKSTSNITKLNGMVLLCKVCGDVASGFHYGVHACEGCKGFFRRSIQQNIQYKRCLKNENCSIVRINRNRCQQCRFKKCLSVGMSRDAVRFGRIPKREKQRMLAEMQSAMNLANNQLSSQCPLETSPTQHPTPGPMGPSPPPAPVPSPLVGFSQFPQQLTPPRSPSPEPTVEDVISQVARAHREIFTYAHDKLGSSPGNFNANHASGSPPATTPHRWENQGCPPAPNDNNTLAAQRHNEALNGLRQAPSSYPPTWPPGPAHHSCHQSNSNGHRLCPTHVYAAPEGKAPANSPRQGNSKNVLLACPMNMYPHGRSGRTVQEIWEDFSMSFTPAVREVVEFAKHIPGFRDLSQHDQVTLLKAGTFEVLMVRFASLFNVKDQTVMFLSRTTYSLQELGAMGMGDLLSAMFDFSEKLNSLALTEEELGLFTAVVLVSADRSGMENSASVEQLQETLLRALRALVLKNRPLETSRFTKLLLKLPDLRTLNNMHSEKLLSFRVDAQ
NR2E3 ag-1: NR2E3 agonists in two-hybrid cells, primary screen, cell-based, luminescence, CHO-S, Gal4-NCOR/VP16-NR2E3. actives 0.35% (n = 360,000). luciferase. inhibition of corepressor binding, % at 3.98 µM. AID 602229, 2012;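 active = inhibition above the mean of all tested compounds plus 3 SD, cut at about 70% in these data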;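 note: 0% = DMSO with NR2E3 transfected cells and 100% = cells lacking NR2E3 construct; higher means lower luciferase signal from less NR2E3 corepressor binding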
NR2E3 ag-2: inhibitors of NR2E3-RetCOR corepressor binding, primary screen, NR2E3 agonist project, biochemical, TR-FRET, GST-NR2E3, biotin-RetCOR | 1536-well | inhibition of corepressor binding, % at 4.78 µM | actives 0.12% (n = 320,000);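 active = percent inhibition above the cutoff of mean plus 3 SD of all tested compounds, set per screening campaign, cut at about 20% in these data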;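 note: 0% = DMSO wells and 100% = biotin wells as full block of FRET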
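Material: NR2E3–RetCOR corepressor complex | Quantity: 1.35 nM GST-tagged NR2E3 final | Schedule: 5 h at 4 °C | Replication: Singlicate compound wells | Reagent: RetCOR corepressor, biotinylated, 7 nM | Controls: Biotin wells as high control, 0.6% DMSO wells as low control | Signal: TR-FRET, Eu(K)-anti-GST donor, streptavidin-D2 acceptor, ex 340, em 617/671 nm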
MC4R antag cAMP: MC4R antagonists of cAMP signaling, primary screen, cell-based, TR-FRET, antagonist arm of biased-ligand search. Melanocortin receptor 4 (Homo sapiens), P32245. MC4R-expressing cells, MTII-stimulated cAMP, LANCE TR-FRET. inhibition, % at 6.5 µM. actives 0.48% (n = 360,000). AID 540295, 2011;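 active = inhibition above its plate's cutoff, the mean of tested wells on that plate plus 3 SD, cut at about 29% in these data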;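 note: 0% = Melanotan II alone and 100% = Melanotan II plus saturating MCL0020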
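Assay system: human MC4R-expressing U2OS cells; reagent: Melanotan II stimulation of cells; dosing: 6.5 µM single dose; timing: compound 30 min, challenge 1 h, detection 1 h; signal: TR-FRET cAMP assay; replicates: one well per compound, no replicates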
MC4R barr agon: MC4R agonists recruiting beta-arrestin, primary screen, cell-based, luminescence, agonist arm of biased-ligand search; Melanocortin receptor 4 (Homo sapiens), P32245; U2OS MC4R beta-arrestin complementation; percent of melanotan II response, DMSO zero; activation, % at 8.9 µM; actives 0.98% (n = 360,000);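 active = activation above a per-plate cutoff, the mean activation of sample wells on that plate plus 3 SD, cut at about 8% in these data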
PG9 Ab binder: binders of HIV-1 gp120 antibody PG9, primary screen, biochemical, TR-FRET; TR-FRET gp120-PG9 antibody binding; inhibition, % at 6.7 µM; actives 0.43% (n = 360,000); AID 624416, 2012; HIV-1 gp120 / PG9 antibody interaction; in the data active = inhibition above about 8.5%
NR2E3 ag confirm-1: NR2E3 agonists, confirmation, biochemical, TR-FRET; shares compounds with NR2E3 ag-2; cell-free NR2E3 corepressor release, 5 h; activation (reported as inhibition), % at 3.98 µM; actives 39% (n = 360); AID 2379, 2010; in the data active = activation above about 20%
PPARg-NCOR2 ag: agonists of PPARg-NCOR2 corepressor interaction, counter-screen for NR2E3 agonist project, biochemical, TR-FRET; actives 45% (n = 360); TR-FRET PPARg-NCOR2 coregulator interaction; shares compounds with NR2E3 ag-2; AID 504787, 2011; inhibition, % at 3.98 µM; in the data active = inhibition above about 20%;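 note: 0% = DMSO vehicle and 100% = wells without protein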
U2OS cAMP counter: nonselective cAMP signaling inhibitors, parental cells, counter-screen for MC4R biased antagonist project, cell-based, TR-FRET, U2OS, forskolin, triplicate; LANCE TR-FRET; shares compounds with MC4R antag cAMP; actives 26% (n = 1,600); inhibition, % at 6.5 µM;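 active = mean inhibition over triplicates above the low-control well mean plus 3 SD, set per campaign, cut at about 13% in these data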;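 note: signal is single emission at 671 nm which falls as cellular cAMP rises; 0% = forskolin-stimulated wells and 100% = buffer without forskolin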
MC4R cAMP antag: MC4R cAMP antagonists, retest, confirmation, cell-based, TR-FRET | MC4R-expressing cells, MTII-stimulated cAMP | inhibition, % at 6.5 µM | shares compounds with MC4R antag cAMP | actives 27% (n = 1,600); in the data active = inhibition above about 29%;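 note: 0% = agonist stimulated wells alone and 100% = agonist stimulated wells plus saturating reference antagonist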
MC4R barr ag: MC4R beta-arrestin agonists, retest, confirmation, cell-based, luminescence, U2OS; U2OS MC4R beta-arrestin recruitment; scaled DMSO 0%, Melanotan II 100%; shares compounds with MC4R barr agon; AID 602192, 2012; activation, % at 8.9 µM; actives 31% (n = 2,400);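 active = mean activation across replicates above the hit cutoff set in the earlier primary screen, cut at about 8% in these data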
MOR-DOR barr ag: agonists of MOR-DOR heterodimerization, counter-screen for MC4R biased agonist project, cell-based, luminescence; shares compounds with MC4R barr agon; AID 602194, 2012; actives 5.8% (n = 2,400); U2OS PathHunter beta-arrestin, beta-gal luminescence; percent of deltorphin B response, DMSO zero; activation, % at 9.2 µM;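 active = mean activation across replicates exceeds the hit threshold derived in the earlier primary screen, cut at about 18% in these data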;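 note: 100% = deltorphin B at 0.9 µM final and 0% = DMSO alone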
NR2E3 ag confirm-2: NR2E3 agonist confirmation in cells, cell-based, luminescence, CHO-S two-hybrid; shares compounds with NR2E3 ag-1; actives 51% (n = 2,300); CHO-S mammalian two-hybrid NR2E3-NCOR, luciferase luminescence; inhibition, % at 3.98 µM;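 active = average inhibition above a cutoff equal to the mean inhibition of all tested compounds plus one SD, cut at about 70% in these data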;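 note: 0% = DMSO in NR2E3 cells and 100% = DMSO in cells lacking NR2E3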
GAL4-VP16 luc: GAL4-VP16 reporter modulators, confirmation, counter-screen for NR2E3 agonist project, cell-based, luminescence, CHO-S, high throughput; shares compounds with NR2E3 ag-1; CHO-S GAL4-VP16 luciferase reporter; inhibition, % at 3.98 µM; actives 29% (n = 2,300); AID 624379, 2012;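 active = mean inhibition above a cutoff equal to the average over all tested compounds plus one standard deviation, cut at about 70% in these data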;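 note: luciferase from a UAS reporter driven by GAL4-VP16 transactivation; 0% = DMSO with VP16-transfected cells and 100% = DMSO with cells lacking VP16; higher means less reporter light so more repression of VP16 activity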
PG9 bind confirm: binders of anti-gp120 antibody PG9, confirmation, biochemical, TR-FRET. shares compounds with PG9 Ab binder. TR-FRET PG9 antibody binding. actives 90% (n = 1,500). inhibition, % at 6.7 µM; in the data active = inhibition above about 9%
PGV04 Ab binding: binders of control antibody PGV04, counter-screen for PG9 antibody binder project, biochemical, TR-FRET, distinct HIV envelope site. actives 95% (n = 1,500). TR-FRET PGV04 antibody-gp120 binding. AID 651604, 2012. shares compounds with PG9 Ab binder. inhibition, % at 6.7 µM; in the data active = inhibition above about 9.5%
PG9 bind DR: small-molecule binders of antibody PG9, dose response, biochemical, TR-FRET, HIV-1 gp120 antibody; shares compounds with PG9 Ab binder; TR-FRET PG9 antibody-gp120 binding inhibition; IC50, µM; 95 tested, under 10 active; in the data active = IC50 below about 10 µM
PGV04 DR counter: binders of control antibody PGV04, dose response, counter-screen for PG9 antibody binder project, biochemical, TR-FRET, distinct HIV envelope site; shares compounds with PG9 Ab binder; actives 20% (n = 95); AID 651937, 2012; TR-FRET binding to control antibody PGV04; IC50, µM
PG126 binding DR: binders of control antibody PG126, dose response, counter-screen for PG9 antibody binder project, biochemical, TR-FRET, distinct HIV envelope site | shares compounds with PG9 Ab binder | TR-FRET binding to antibody PG126, counterscreen | IC50, µM | actives 20% (n = 95) | AID 651939, 2012
Starred values were filed as active, the others as inactive; i = inactive; / = not tested or not shown; + = active, no number. Cut-off read from the data, not from the text of the source, unless noted: active = IC50 below about 9 µM; inactive = the rest.

SMILES	Rev-erbA mod	NR2E3 ag-1	NR2E3 ag-2	MC4R antag cAMP	MC4R barr agon	PG9 Ab binder	NR2E3 ag confirm-1	PPARg-NCOR2 ag	PG9 bind confirm	PGV04 Ab binding	others
COc1cc(NS(=O)(=O)c2ccc(-n3cccn3)cc2)cc(OC)c1	/	51.2	/	-1.1	-0.9	/	/	/	/	/	NR2E3 ag confirm-2=54.9;GAL4-VP16 luc=47.5
O=C(CSc1nnc(-c2ccccc2)n1-c1ccccc1)c1cccs1	0.0	-4.8	-0.1	13.0	0.5	3.7	/	/	/	/
Cc1nc2ccc(Br)cc2c(-c2ccccc2)c1C(=O)O	6.4	0.9	46.5*	35.5*	-1.6	55.5*	58.6*	54.0*	64.6*	76.6*	U2OS cAMP counter=48.5*;MC4R cAMP antag=96.2*
O=C(C1=C(O)C(=O)N(CC2CCCO2)C1c1ccc(Cl)cc1Cl)c1ccco1 (centres undefined)	-4.8	-15.3	29.6*	3.2	-1.3	10.7*	24.0*	25.2*	19.0*	23.4*
O=C(O)CCc1ccc(-c2ccc(Br)cc2)o1	-1.2	-58.5	34.6*	3.8	3.6	29.4*	36.3*	32.2*	37.0*	45.3*
Cc1cc(C)c(Cn2c(=O)n(CCCC(=O)NCc3ccco3)c(=O)c3sccc32)c(C)c1	15.5	7.8	26.9*	0.2	32.6*	18.5*	3.6	-4.6	21.3*	25.5*	MC4R barr ag=-1.2;MOR-DOR barr ag=7.4
Cn1ccc2c(/C=C/c3ccc(F)cc3)cc3c(c21)C1CCC3C1 (centres undefined)	-4.1	8.6	/	/	/	-2.9	/	/	/	/
Cc1onc(-c2c(F)cccc2Cl)c1C(=O)Nc1nnc(C(F)(F)F)s1	3.9	91.7*	22.9*	47.5*	-4.0	24.4*	19.7*	-10.8	29.5*	41.8*	U2OS cAMP counter=36.4*;MC4R cAMP antag=74.0*;NR2E3 ag confirm-2=95.8*;GAL4-VP16 luc=76.7*
O=C(O)c1cncc(C#Cc2ccccc2)c1	2.5	-34.2	-0.4	6.3	-2.2	1.8	/	/	/	/
O=C(NC(=S)N1CCN(c2nc(-c3ccccc3)cs2)CC1)c1cncc(Br)c1	1.9	61.7	-0.1	2.3	-4.7	4.3	/	/	/	/	NR2E3 ag confirm-2=40.2;GAL4-VP16 luc=38.7
Cn1sc(NC(=O)c2ccc(Cl)cc2)nc1=O	0.8	-42.4	-0.6	4.7	-1.8	-0.8	/	/	/	/
Brc1ccc(-c2nn3c(-c4ccco4)nnc3s2)o1	-11.6	-17.8	-1.8	44.5*	-3.4	16.2*	/	/	20.0*	37.3*	U2OS cAMP counter=26.0*;MC4R cAMP antag=38.6*
CC(C)C[C@@H](CN1CCC[C@@H]1CN1C(=S)NC[C@@H]1Cc1ccc(O)cc1)N1C[C@H](Cc2ccc(O)cc2)N(CC2CCCCC2)C1=S	4.8	54.1	/	/	/	-1.4	/	/	/	/	NR2E3 ag confirm-2=14.5;GAL4-VP16 luc=19.4
CN(C)CCNc1cnn(-c2ccccc2)c(=O)c1Cl	-0.6	-3.5	-0.6	29.0*	3.5	-0.9	/	/	/	/	U2OS cAMP counter=-1.7;MC4R cAMP antag=-17.4
Cc1cc(Br)c2nc3c(c(C(=O)O)c2c1)CCCCC3	-6.4	18.8	48.0*	+	3.2	74.5*	60.1*	60.5*	73.8*	88.3*	U2OS cAMP counter=+
Cc1c(Cl)c(-c2n[nH]c(=S)n2-c2ccc(F)cc2)nn1C	-1.1	-10.2	20.8*	-2.0	0.5	10.4*	14.8	17.4	11.9*	10.8*	PG9 bind DR=>67;PGV04 DR counter=i;PG126 binding DR=i

Compound activity from PubChem BioAssay.
